ChEMBL document CHEMBL4152242, “Synthesis and biological activity of novel tert-butyl and tert-pentylphenoxyalkyl piperazine derivatives as histamine H3R ligands” (Eur J Med Chem, 2018)
Calls of active or inactive are those of the source. No cut-off for these calls is given here.

Legend:
[1] = Drug metabolism in human liver microsomes after 2 hrs by UPLC analysis; type: ADME, microsome; conditions: read-out: Drug metabolism
How it was run: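 Incubation with human liver microsomes for 120 min; reaction mixture analysed by UPLC-MS, with MS fragmentation used to identify metabolites. In silico site-of-metabolism prediction run alongside.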

[2] = molecular target: Histamine H1 receptor (Cavia porcellus) (UniProt P31389); assay: Competitive antagonist activity at H1 receptor in guinea pig ileum assessed as inhibition of histamine-induced ileum contraction measured after 15 mins
How it was run: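 Ileum from male guinea pigs cut into 2 cm segments in Krebs at 37°C, pH 7.4, O2/CO2 19:1, 0.5 g resting tension, equilibrated 60 min. Cumulative histamine curve (10 nM–10 µM), then 15 min with one antagonist concentration per tissue and a repeat curve. Responses are % of first-curve max. pA2 comes from Schild analysis if slope ≈1, otherwise pKB from concentration ratio; 4–8 repeats.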

[3] = molecular target: Histamine H1 receptor (Cavia porcellus) (UniProt P31389); assay: Antagonist activity at H1 receptor in guinea pig ileum assessed as inhibition of histamine-induced ileum contraction measured after 15 mins
How it was run: (§1)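 Male guinea-pig ileum (300-400 g), 2 cm segments in Krebs solution at 37°C, pH 7.4, O2/CO2 19:1, 0.5 g resting tension, 60 min equilibration. Cumulative agonist curves were run with histamine (10 nM–10 µM; H1) or carbachol (3 nM–3 µM; muscarinic), then repeated after 15 min with one antagonist concentration per tissue. Responses were taken as % of first-curve Emax, with pA2 from Schild analysis or pKB from the concentration ratio.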

Mus musculus [4] = assay: Reversal of scopolamine-induced memory deficit in Albino Swiss CD-1 mouse assessed as increase in step through latency time at 2.5 to 30 mg/kg, ip treated for 1 hr before training followed by scopolamine challenge 30 mins before training measured 24 hrs after training trial by passive avoidance test; type: functional, organism-based
Cavia porcellus [5] = species: Cavia porcellus; assay: Agonist activity at muscarinic receptor in guinea pig ileum assessed as induction of ileum contraction measured after 15 mins
Cavia porcellus [6] = species: Cavia porcellus; assay: (§2) Antagonist activity at muscarinic receptor in guinea pig ileum assessed as carbachol-induced ileum contraction measured after 15 mins; how it was run: as §1
Rattus norvegicus [7] = assay: Reversal of RAMH-induced dipsogenia in ip dosed Krf:(WI) WU rat assessed as inhibition of drinking response pretreated for 30 mins followed by RAMH stimulation for 20 mins measured for 30 mins; type: functional
How it was run: (§3)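 Male Wistar Krf:(WI) WU rats (<250 g), 6–8 per group. Compound, pitolisant or vehicle (1% Tween 80) given i.p. 30 min before RAMH 10 mg/kg i.p. Water intake measured for 30 min, starting 20 min after RAMH. Inhibition = 100 − (individual intake / RAMH-group intake) × 100. ED50 by log-probit with 95% CL; one-way ANOVA with Dunnett.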

Mus musculus [8] = assay: Anticonvulsant activity in ip dosed maximal electroshock induced seizure TO mouse model assessed as suppression of tonic hind limb extension pretreated for 30 to 45 mins followed by maximal electroshock induction; type: functional, organism-based
Histamine H3 receptor = Histamine H3 receptor (Homo sapiens, UniProt Q9Y5N1); assay: Displacement of [3H]Nalpha-methylhistamine from recombinant human H3 receptor expressed in HEK293 cells after 90 mins by liquid scintillation counting method; type: cell-based
How it was run: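 Thawed, homogenized membranes from HEK-293 cells stably expressing full-length human H3R, incubated 90 min at RT with shaking with 2 nM [3H]Nα-methylhistamine (KD 3.08 nM) and 5–11 concentrations (0.01 nM–10 µM). Nonspecific binding with pitolisant 10 µM. GF/B filtration (0.3% PEI), ice-cold water washes, scintillation counting. Ki by Cheng-Prusoff; mean (95% CI), ≥3 experiments in at least duplicate.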

Mus musculus [9] = assay: Reversal of scopolamine-induced memory deficit in Albino Swiss CD-1 mouse assessed as increase in step through latency time at 2.5 to 30 mg/kg, ip treated for 1 hr prior to testing followed by scopolamine challenge measured after 30 mins by passive avoidance test; type: functional, organism-based
[10] = molecular target: Histamine H1 receptor (Cavia porcellus) (UniProt P31389); assay: Agonist activity at H1 receptor in guinea pig ileum assessed as induction of ileum contraction measured after 15 mins
[11] = as §2; conditions: Cavia porcellus, 0.25 h; read-out: pA2 (converted); how it was run: as §1
Mus musculus [12] = assay: Anticonvulsant activity in maximal electroshock induced seizure TO mouse model assessed as suppression of tonic hind limb extension at 10 mg/kg, ip pretreated for 30 to 45 mins followed by maximal electroshock induction; type: functional, organism-based
Mus musculus [13] = assay: Toxicity in TO mouse model assessed as mortality at 10 mg/kg, ip; type: organism-based; conditions: in vivo
Histamine H4 receptor = Histamine H4 receptor (Homo sapiens, UniProt Q9H3N8); assay: Inhibition of human H4 receptor
Rattus norvegicus [14] = assay: Reversal of RAMH-induced dipsogenia in Krf:(WI) WU rat assessed as inhibition of drinking response at 1.25 mg/kg, ip pretreated for 30 mins followed by RAMH stimulation for 20 mins measured for 30 mins relative to control; type: functional; how it was run: as §3

Sequence of Histamine H1 receptor (Cavia porcellus) (P31389 whole entry): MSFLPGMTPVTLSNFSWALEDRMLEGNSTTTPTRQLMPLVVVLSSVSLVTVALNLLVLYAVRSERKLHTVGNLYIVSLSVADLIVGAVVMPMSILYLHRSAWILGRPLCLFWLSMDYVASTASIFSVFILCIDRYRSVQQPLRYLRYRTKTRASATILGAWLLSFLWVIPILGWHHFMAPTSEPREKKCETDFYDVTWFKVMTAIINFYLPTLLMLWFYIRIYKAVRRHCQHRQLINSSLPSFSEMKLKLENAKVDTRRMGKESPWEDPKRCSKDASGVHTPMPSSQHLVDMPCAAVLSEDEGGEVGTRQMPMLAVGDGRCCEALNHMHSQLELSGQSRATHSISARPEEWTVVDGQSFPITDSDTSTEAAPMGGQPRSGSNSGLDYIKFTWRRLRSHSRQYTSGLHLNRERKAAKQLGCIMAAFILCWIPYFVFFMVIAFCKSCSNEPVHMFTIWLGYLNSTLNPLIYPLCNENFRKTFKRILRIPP
Sequence of Histamine H3 receptor (Q9Y5N1 whole entry): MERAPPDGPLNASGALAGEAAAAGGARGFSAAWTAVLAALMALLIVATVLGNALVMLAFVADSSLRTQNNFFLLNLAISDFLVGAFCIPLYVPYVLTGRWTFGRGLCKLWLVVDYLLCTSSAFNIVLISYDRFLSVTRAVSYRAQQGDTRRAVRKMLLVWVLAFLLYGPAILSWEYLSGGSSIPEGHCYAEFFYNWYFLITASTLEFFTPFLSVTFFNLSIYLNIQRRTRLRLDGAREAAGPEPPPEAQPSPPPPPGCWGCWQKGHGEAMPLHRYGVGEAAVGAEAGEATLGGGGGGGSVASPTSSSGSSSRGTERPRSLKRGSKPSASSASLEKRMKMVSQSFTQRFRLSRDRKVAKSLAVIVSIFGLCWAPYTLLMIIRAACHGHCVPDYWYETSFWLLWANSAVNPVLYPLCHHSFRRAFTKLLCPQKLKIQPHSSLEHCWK
Sequence of Histamine H4 receptor (Q9H3N8 whole entry): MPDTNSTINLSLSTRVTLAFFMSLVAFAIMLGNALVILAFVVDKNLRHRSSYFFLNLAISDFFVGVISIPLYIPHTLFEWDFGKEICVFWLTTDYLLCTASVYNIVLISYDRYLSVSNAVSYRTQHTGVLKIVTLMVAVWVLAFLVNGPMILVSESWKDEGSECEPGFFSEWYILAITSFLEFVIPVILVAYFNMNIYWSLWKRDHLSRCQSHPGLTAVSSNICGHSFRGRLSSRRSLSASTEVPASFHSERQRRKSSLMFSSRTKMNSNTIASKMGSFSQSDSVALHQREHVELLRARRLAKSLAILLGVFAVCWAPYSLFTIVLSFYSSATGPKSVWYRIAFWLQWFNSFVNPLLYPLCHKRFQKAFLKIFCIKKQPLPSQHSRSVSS

## CC(C)(C)c1ccc(OCCCCN2CCN(c3ccncc3)CC2)cc1
[1]
  metabolised at 2 h: 30%
[2]
  pKb: 6.15
[3]
  inhibition: Dose-dependent effect
Mus musculus [4]
  Activity: Active
Cavia porcellus [5]
  Activity: inactive
Cavia porcellus [6]
  inhibition: Dose-dependent effect
  pKb: 6.39
Rattus norvegicus [7]
  ED50: 10.7 mg/kg
  inhibition: Dose-dependent effect
Mus musculus [8]
  Activity: Dose-dependent effect
Histamine H3 receptor
  Ki: 0.0378 µM
Mus musculus [9]
  Activity: inactive
[10]
  Activity: inactive

## CN1[C@@H]2CC[C@H]1C[C@@H](OC(=O)C(CO)c1ccccc1)C2 (stereo not given in full) [ATROPINE]
[11]
  Kb: 0.00104 µM

## CCC(C)(C)c1ccc(OCCCN2CCN(c3cccnc3)CC2)cc1
Histamine H3 receptor
  Ki: 3.65 µM

## CC(C)(C)c1ccc(OCCCCN2CCN(c3cnccn3)CC2)cc1
Histamine H3 receptor
  Ki: 5.48 µM

## CCC(C)(C)c1ccc(OCCCN2CCN(c3ccccn3)CC2)cc1
Histamine H3 receptor
  Ki: 5.2 µM

## CC(C)(C)c1ccc(OCCCN2CCN(c3ccccn3)CC2)cc1
Histamine H3 receptor
  Ki: > 10 µM

## O=C1NC(=O)C(c2ccccc2)(c2ccccc2)N1 [PHENYTOIN]
Mus musculus [12]
  Activity: Active
Mus musculus [13]
  Activity: Non-Toxic

## CCC(C)(C)c1ccc(OCCCCN2CCN(c3cccnc3)CC2)cc1
Histamine H3 receptor
  Ki: > 10 µM

## CCC(C)(C)c1ccc(OCCCCN2CCN(c3ccccn3)CC2)cc1
Histamine H3 receptor
  Ki: 0.482 µM

## CC(C)(C)c1ccc(OCCCCN2CCN(c3ncccn3)CC2)cc1
Histamine H3 receptor
  Ki: 0.883 µM

## CC(C)(C)c1ccc(OCCCCN2CCN(C(=O)C3CCCO3)CC2)cc1 (stereo not given)
Histamine H3 receptor
  Ki: > 10 µM

## CCC(C)(C)c1ccc(OCCCCN2CCN(c3ccncc3)CC2)cc1
Mus musculus [12]
  Activity: Active
Histamine H3 receptor
  Ki: 0.12 µM

## CCC(C)(C)c1ccc(OCCCCN2CCN(C(=O)C3CCCO3)CC2)cc1 (stereo not given)
Histamine H3 receptor
  Ki: > 10 µM

## CC(C)(C)c1ccc(OCCCN2CCN(c3ncccn3)CC2)cc1
Histamine H3 receptor
  Ki: 3.83 µM

## CC(C)(C)c1ccc(OCCCN2CCCCC2)cc1
Histamine H3 receptor
  Ki: 0.022 µM

## CC(C)(C)c1ccc(OCCCN2CCN(c3cnccn3)CC2)cc1
Histamine H3 receptor
  Ki: 8.74 µM

## Clc1ccc(CCCOCCCN2CCCCC2)cc1 [PITOLISANT]
Histamine H4 receptor
  Ki: > 100 µM
Rattus norvegicus [14]
  inhibition in vivo at 1.25 mg/kg: 87.4%

## CC(C)(C)c1ccc(OCCCCN2CCN(c3ccccn3)CC2)cc1
Histamine H3 receptor
  Ki: 2.96 µM

## CCC(C)(C)c1ccc(OCCCN2CCN(c3ncccn3)CC2)cc1
Histamine H3 receptor
  Ki: 5.41 µM

## CCC(C)(C)c1ccc(OCCCN2CCN(c3ccncc3)CC2)cc1
Mus musculus [12]
  Activity: Active
Histamine H3 receptor
  Ki: 0.0306 µM

## CCC(C)(C)c1ccc(OCCCN2CCN(C(=O)C3CCCO3)CC2)cc1 (stereo not given)
Histamine H3 receptor
  Ki: > 10 µM

## CCC(C)(C)c1ccc(OCCCN2CCN(c3cnccn3)CC2)cc1
Histamine H3 receptor
  Ki: 6.21 µM

## CC(C)(C)c1ccc(OCCCCN2CCN(c3cccnc3)CC2)cc1
Histamine H3 receptor
  Ki: 3.42 µM

## CCC(C)(C)c1ccc(OCCCCN2CCN(c3ncccn3)CC2)cc1
Histamine H3 receptor
  Ki: 2.26 µM

## CC(C)(C)c1ccc(OCCCN2CCN(C(=O)C3CCCO3)CC2)cc1 (stereo not given)
Histamine H3 receptor
  Ki: > 10 µM

## CCC(C)(C)c1ccc(OCCCCN2CCN(c3cnccn3)CC2)cc1
Histamine H3 receptor
  Ki: 0.683 µM

## CC(C)(C)c1ccc(OCCCN2CCN(c3ccncc3)CC2)cc1
Mus musculus [12]
  Activity: Active
Histamine H3 receptor
  Ki: 0.016 µM

## CC(C)(C)c1ccc(OCCCN2CCN(c3cccnc3)CC2)cc1
Histamine H3 receptor
  Ki: 8.16 µM
